The text below walks through data of ChEMBL document CHEMBL4364279, “Design, synthesis, in-silico and biological evaluation of novel chalcone-O-carbamate derivatives as multifunctional agents for the treatment of Alzheimer's disease” (Eur J Med Chem, 2019).

A word on the inhibition: it is the change of the read-out against control, counted positive when it falls. The Papp is the rate of passage across a membrane or cell layer, normalised by area and donor concentration. The term IC50 denotes the midpoint of a concentration-inhibition curve. Low values mean inhibition by little substance, high ones a need for much substance.

Active and inactive are the calls of the source. No cut-off for these calls is given here.

Data set [1] has as its system Mus musculus. Kind of data set: Effect on total arm entries in Kunming mouse model of scopolamine-induced cognitive impairment in at 2.6 to 23.4 mg/kg, ig pretreated for 30 min followed by scopolamine challenge and measured after 30 mins by Y-maze test. The data set is classed as ADME, organism-based. The conditions noted are these: in vivo, po, 0.5 h.
In data set [2] the target is Cholinesterase (Homo sapiens) (UniProt P06276). Kind of data set: Reversible competitive inhibition of BuChE (unknown origin) assessed as […] at 1 to 6 uM using butyrylthiocholine iodide as susbtrate.
The next data set in a line: in vitro. Conditions: PAMPA, pH 7.4.
In data set [3] the test system is Mus musculus. Kind of data set: Reversal of scopolamine-induced memory cognitive memory impairment in Kunming mouse assessed as change in spontaneous alteration behavior at 23.4 mg/kg, ig pretreated for 30 mins followed by scopolamine challenge and after 30 mins by Y-maze test (reference value: 45.6%). Format: functional.
Data set [4] addresses T1, Amine oxidase [flavin-containing] B (Homo sapiens, UniProt P27338).
T1 sequence (P27338 whole entry): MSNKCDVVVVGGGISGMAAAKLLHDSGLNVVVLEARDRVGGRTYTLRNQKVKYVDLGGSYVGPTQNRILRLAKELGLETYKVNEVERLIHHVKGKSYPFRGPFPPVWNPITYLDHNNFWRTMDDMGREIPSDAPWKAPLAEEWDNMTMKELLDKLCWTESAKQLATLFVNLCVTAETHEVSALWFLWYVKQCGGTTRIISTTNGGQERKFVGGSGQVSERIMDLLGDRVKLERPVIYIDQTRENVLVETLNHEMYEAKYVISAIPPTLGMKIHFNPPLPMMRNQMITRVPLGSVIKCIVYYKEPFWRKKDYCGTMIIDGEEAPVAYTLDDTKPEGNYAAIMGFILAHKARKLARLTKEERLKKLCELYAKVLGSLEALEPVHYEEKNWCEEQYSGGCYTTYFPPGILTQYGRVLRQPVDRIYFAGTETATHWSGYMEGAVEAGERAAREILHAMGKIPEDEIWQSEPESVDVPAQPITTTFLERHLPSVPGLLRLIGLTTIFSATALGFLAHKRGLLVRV
Description: biochemical. The data set is classed as cell-based.

A short description of data set [5]: Toxicity in Kunming mouse assessed as mortality at 20 to 500 mg/kg measured up to 14 days. Format: organism-based. Conditions: in vivo, 336 h.
Data set [6] in a line: Inhibition of Cu2+-induced amyloid beta (1 to 42 residues) (unknown origin) aggregation assessed as appearance of small bulk aggregates at 25 uM after 24 hrs uranyl acetate staining-based by TEM analysis. A digest of the protocol:
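Aβ1-42 (25 µM) and Cu2+ (25 µM) incubated with compound at 37 °C for 24 h. Aliquots applied to carbon-coated copper/rhodium grids for 2 min at room temperature, washed with water, stained with 1% w/v uranyl acetate, air-dried 15 min, then examined by field-emission TEM.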

For data set [7], the target named is Amyloid-beta precursor protein (Homo sapiens) (UniProt P05067). Kind of data set: Inhibition of self-induced amyloid beta (1 to 42) (unknown origin) aggregation at 25 uM after 24 hrs by thioflavin-T based fluorescence assay relative to control.
Sequence of Amyloid-beta precursor protein (Homo sapiens) (P05067 whole entry): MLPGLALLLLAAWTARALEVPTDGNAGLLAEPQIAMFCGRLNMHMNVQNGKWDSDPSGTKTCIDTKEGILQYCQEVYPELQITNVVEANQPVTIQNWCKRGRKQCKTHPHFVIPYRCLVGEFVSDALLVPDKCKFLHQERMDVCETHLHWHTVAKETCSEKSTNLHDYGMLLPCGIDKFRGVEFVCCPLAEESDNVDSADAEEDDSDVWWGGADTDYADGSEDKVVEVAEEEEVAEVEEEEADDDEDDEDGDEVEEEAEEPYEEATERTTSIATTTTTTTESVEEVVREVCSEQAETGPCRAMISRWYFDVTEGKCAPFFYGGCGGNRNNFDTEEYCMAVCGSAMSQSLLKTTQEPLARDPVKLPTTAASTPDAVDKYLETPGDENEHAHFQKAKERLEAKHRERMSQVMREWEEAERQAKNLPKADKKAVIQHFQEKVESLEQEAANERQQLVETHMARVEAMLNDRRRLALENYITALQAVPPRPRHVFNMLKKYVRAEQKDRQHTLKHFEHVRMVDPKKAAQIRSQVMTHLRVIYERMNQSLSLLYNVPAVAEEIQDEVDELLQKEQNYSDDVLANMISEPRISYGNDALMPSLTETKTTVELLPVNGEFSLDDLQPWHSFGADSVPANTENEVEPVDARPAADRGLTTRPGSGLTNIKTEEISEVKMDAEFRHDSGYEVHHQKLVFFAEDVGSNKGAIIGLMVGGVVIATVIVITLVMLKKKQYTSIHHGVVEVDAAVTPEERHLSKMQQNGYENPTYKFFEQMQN

Sequence of Cholinesterase (Homo sapiens) (P06276 whole entry): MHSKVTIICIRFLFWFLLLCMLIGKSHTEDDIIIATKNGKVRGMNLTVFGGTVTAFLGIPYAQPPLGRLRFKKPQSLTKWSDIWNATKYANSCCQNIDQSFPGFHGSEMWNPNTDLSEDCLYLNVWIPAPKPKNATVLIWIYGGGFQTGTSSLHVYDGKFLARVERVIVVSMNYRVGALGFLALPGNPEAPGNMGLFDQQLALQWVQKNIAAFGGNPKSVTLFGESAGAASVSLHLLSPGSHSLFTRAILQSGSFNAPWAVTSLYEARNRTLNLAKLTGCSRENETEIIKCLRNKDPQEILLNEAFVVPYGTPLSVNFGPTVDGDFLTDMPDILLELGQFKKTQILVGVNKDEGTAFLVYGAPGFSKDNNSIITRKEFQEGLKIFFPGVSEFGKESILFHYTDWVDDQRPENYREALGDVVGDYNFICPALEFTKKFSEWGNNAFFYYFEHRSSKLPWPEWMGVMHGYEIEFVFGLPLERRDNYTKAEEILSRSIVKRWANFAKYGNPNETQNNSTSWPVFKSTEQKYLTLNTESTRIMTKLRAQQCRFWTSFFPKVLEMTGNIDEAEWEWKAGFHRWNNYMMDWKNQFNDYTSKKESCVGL

Regarding `CCN(C)C(=O)Oc1cccc(/C=C/C(=O)c2ccccc2O)c1`, the Activity result in the data set with Mus musculus [1] is listed as “Non-Toxic”; in the data set with Mus musculus [3], 59.5%; in data set [5], “Non-Toxic”. Also, the inhibition result in data set [2] and in data set [6] was “Active” throughout. Also, in “in vitro”, the Papp at 100 ug/ml was determined as 15.7 ×10⁻⁶ cm/s. For the same molecule, it took 1300 nM to reach half-maximal inhibition in data set [4] (IC50). The inhibition in data set [7] came to 63.9%.
